Test results reported in ChEMBL document CHEMBL3611968, “Reengineered tricyclic anti-cancer agents” (Bioorg Med Chem, 2015).
The source made the active and inactive calls. The rule behind the calls is not given here.

What was measured:
[1] = biological target: D(2) dopamine receptor (Homo sapiens) (UniProt P14416); test: Binding affinity to dopamine D2 receptor (unknown origin) at 0.1 mM by radioligand displacement assay relative to control
[2] = biological target: RAC-alpha serine/threonine-protein kinase (Homo sapiens) (UniProt P31749); test: Inhibition of AKT phosphorylation in human NCI-H1650 cells at 20 to 40 uM after 12 hrs by Western blot analysis; assay type: cell-based
[3] = biological target: T1, D(4) dopamine receptor (Homo sapiens) (UniProt P21917); test: Binding affinity to dopamine D4 receptor (unknown origin) at 0.1 mM by radioligand displacement assay relative to control
T1 sequence (whole entry): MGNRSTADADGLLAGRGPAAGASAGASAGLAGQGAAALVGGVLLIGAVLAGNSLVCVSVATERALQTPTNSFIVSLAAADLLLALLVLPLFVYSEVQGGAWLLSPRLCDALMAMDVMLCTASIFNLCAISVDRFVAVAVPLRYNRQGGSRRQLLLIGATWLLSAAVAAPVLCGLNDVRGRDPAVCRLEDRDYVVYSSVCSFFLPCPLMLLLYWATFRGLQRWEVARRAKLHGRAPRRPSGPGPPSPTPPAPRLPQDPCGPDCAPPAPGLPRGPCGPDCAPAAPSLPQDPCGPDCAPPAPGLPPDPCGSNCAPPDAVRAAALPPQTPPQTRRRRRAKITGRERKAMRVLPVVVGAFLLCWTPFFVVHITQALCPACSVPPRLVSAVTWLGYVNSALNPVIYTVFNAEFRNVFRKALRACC

[4] = biological target: D(1A) dopamine receptor (Homo sapiens) (UniProt P21728); test: Binding affinity to dopamine D1 receptor (unknown origin) at 1 mM by radioligand displacement assay relative to control
[5] = biological target: D(2) dopamine receptor (Homo sapiens) (UniProt P14416); test: Binding affinity to dopamine D2 receptor (unknown origin) at 1 mM by radioligand displacement assay relative to control
[6] = biological target: D(3) dopamine receptor (Homo sapiens) (UniProt P35462); test: Binding affinity to dopamine D3 receptor (unknown origin) at 1 mM by radioligand displacement assay relative to control
NCI-H1650 [7] = test: Cytotoxicity against human NCI-H1650 cells assessed as growth inhibition after 48 hrs by MTT assay; assay type: functional
Procedure, shortened: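 H1650 cells were exposed to drug for 48 h at five concentrations bracketing 1–40 μM in 10 μM steps, with MTT read-out. GI50 is given only where the data form a sigmoidal dose response.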

[8] = biological target: D(1B) dopamine receptor (Homo sapiens) (UniProt P21918); test: Binding affinity to dopamine D5 receptor (unknown origin) at 0.1 mM by radioligand displacement assay relative to control
[9] = biological target: D(1B) dopamine receptor (Homo sapiens) (UniProt P21918); test: Binding affinity to dopamine D5 receptor (unknown origin) at 1 mM by radioligand displacement assay relative to control
Mus musculus = test: Toxicity in mouse assessed as induction of lethargy at 10 mg/kg relative to control; assay type: organism-based; settings: in vivo
NCI-H1650 [10] = test: Inhibition of ERK phosphorylation in human NCI-H1650 cells at 20 to 40 uM after 12 hrs by Western blot analysis; assay type: cell-based
[11] = biological target: D(1A) dopamine receptor (Homo sapiens) (UniProt P21728); test: Binding affinity to dopamine D1 receptor (unknown origin) at 0.1 mM by radioligand displacement assay relative to control
[12] = biological target: D(3) dopamine receptor (Homo sapiens) (UniProt P35462); test: Binding affinity to dopamine D3 receptor (unknown origin) at 0.1 mM by radioligand displacement assay relative to control
[13] = biological target: T1, D(4) dopamine receptor (Homo sapiens); test: Binding affinity to dopamine D4 receptor (unknown origin) at 1 mM by radioligand displacement assay relative to control
NCI-H1650 [14] = test: Cell cycle arrest in human NCI-H1650 cells assessed as accumulation at sub-G1 phase at 1 to 40 uM by propidium iodide staining-based flow cytometric analysis; assay type: functional

Sequence of D(2) dopamine receptor (Homo sapiens) (P14416 whole entry): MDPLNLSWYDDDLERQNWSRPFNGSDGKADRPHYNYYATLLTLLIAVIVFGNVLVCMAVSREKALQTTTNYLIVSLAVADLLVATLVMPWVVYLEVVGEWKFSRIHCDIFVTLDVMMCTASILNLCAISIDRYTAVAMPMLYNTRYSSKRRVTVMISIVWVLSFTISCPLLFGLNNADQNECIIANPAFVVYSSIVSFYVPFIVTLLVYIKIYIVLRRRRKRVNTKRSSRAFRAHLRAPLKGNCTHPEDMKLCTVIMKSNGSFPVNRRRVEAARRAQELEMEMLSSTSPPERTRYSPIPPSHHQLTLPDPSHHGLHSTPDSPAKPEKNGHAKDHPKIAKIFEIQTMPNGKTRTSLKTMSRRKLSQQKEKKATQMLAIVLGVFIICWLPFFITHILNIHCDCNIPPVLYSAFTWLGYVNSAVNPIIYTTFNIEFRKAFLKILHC
Sequence of D(1B) dopamine receptor (Homo sapiens) (P21918 whole entry): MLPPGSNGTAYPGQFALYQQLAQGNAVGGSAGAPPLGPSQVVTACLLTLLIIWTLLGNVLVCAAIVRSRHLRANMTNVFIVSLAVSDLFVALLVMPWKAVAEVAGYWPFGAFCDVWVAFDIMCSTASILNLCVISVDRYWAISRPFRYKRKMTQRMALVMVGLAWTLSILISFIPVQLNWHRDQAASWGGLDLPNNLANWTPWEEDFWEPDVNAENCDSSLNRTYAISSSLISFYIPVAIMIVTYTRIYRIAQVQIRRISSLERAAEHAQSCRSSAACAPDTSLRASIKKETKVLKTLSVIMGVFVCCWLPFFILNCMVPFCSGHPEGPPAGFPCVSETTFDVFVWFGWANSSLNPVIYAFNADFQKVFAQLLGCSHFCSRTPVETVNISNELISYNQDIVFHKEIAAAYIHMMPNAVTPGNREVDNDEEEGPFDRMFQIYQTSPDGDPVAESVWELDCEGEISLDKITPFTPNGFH
Sequence of D(3) dopamine receptor (Homo sapiens) (P35462 whole entry): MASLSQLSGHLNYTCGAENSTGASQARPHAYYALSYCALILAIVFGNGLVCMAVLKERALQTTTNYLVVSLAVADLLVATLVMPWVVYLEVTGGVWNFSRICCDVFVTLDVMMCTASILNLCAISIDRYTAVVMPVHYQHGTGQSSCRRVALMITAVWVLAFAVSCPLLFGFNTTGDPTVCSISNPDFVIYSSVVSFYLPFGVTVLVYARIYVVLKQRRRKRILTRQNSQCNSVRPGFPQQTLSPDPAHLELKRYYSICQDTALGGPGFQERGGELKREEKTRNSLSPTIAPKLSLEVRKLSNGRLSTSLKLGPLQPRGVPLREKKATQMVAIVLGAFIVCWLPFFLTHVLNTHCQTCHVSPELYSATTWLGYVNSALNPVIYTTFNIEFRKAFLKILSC
Sequence of D(1A) dopamine receptor (Homo sapiens) (P21728 whole entry): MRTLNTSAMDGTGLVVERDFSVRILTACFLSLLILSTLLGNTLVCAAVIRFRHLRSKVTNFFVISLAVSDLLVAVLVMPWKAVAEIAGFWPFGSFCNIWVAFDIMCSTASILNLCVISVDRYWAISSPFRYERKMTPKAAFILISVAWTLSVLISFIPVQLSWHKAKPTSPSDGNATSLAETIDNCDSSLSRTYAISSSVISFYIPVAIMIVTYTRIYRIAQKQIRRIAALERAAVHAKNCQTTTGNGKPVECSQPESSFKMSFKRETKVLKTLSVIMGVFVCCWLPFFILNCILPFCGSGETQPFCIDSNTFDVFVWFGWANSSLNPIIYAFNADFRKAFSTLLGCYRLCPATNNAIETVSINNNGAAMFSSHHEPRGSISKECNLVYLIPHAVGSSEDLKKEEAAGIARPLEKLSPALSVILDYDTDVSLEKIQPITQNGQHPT
Sequence of RAC-alpha serine/threonine-protein kinase (Homo sapiens) (P31749 whole entry): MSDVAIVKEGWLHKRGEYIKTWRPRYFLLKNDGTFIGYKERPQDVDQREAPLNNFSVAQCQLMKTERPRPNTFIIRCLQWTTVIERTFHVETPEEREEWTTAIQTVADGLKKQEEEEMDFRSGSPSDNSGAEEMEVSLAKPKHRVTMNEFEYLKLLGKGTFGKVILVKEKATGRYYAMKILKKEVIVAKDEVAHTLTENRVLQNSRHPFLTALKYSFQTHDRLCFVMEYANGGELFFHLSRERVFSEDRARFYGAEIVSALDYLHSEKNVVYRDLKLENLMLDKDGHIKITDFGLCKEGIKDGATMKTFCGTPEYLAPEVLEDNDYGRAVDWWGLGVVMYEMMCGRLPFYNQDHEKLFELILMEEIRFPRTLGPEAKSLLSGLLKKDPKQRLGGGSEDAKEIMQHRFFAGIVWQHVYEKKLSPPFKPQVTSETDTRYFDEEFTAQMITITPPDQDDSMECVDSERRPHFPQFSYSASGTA

inhibition [1] [%]	inhibition [2]	inhibition [3] [%]	inhibition [4] [%]	inhibition [5] [%]	inhibition [6] [%]	inhibition [8] [%]	inhibition [9] [%]	inhibition [11] [%]	inhibition [12] [%]	inhibition [13] [%]	SMILES	GI50 (NCI-H1650 [7]; NCI-H1650, 48 h) [µM]	Activity (Mus musculus)	inhibition (NCI-H1650 [10])	Activity (NCI-H1650 [14])	GI50 (NCI-H1650 [7])
> 95	Active	73	> 95	> 95	> 95	81	> 95	> 95	> 95	> 95	CN1CCN(CCCN2c3ccccc3Sc3ccc(C(F)(F)F)cc32)CC1 [TRIFLUOPERAZINE]	12.2	Toxic	Active	Active	–
–	Active	–	–	–	–	–	–	–	–	–	O=S(=O)(NCCN1c2ccccc2Sc2ccc(Cl)cc21)c1ccc(Cl)cc1	20	–	Active	–	–
< 5	–	< 5	–	–	–	< 10	–	< 5	< 5	–	Cc1ccc(S(=O)(=O)NCCCN2c3ccccc3CCc3ccc(Cl)cc32)cc1	> 40	–	–	–	–
–	–	–	–	–	–	–	–	–	–	–	O=S(=O)(c1ccc(Cl)cc1)N1CCCCC1CCN1c2ccccc2Sc2ccc(Cl)cc21 (stereo not given)	–	–	–	–	inactive
